Only some compounds are listed: those with a hit (about 5.8% of all), similar ones and a draw of the others.
IDH1 mut inh: inhibitors of human IDH1 R132H | O75874 | IDH1 R132H reductase, diaphorase/resazurin fluorescence, 60 min | inhibition, % at 10 µM | hit rate 0.18% among 70,000 | AID 624101; in the data active = inhibition above about 34%; inconclusive = no clear call, values can overlap the other calls; inactive = below about 11%;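 note: 0% = DMSO and 100% = no enzyme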
Pf Dd2 growth: P. falciparum Dd2 growth inhibition | activity change, % at 10 µM | SYBR Green, 72 h; stronger effect = lower value | AID 1159554 | hit rate 2.3% among 94,000; in the data active = activity change below about -80%; inconclusive = no clear call, values can overlap the other calls
KDM4C inh: blocks human GASC-1 (KDM4C) demethylase activity | Q9H3R0 | GST-KDM4C 2-372, H3K9me3 peptide, LANCE TR-FRET | inhibition, % at 12.5 µM | hit rate 0.15% among 96,000 | AID 720574;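 active = mean replicate inhibition above about 25%, with at least 55% of replicates also reaching it, limit read from the data, passing the limit was not always enough; inconclusive = only one of those two conditions met; inactive = neither condition met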
Target sequence (Q9H3R0 2-372 limits assumed): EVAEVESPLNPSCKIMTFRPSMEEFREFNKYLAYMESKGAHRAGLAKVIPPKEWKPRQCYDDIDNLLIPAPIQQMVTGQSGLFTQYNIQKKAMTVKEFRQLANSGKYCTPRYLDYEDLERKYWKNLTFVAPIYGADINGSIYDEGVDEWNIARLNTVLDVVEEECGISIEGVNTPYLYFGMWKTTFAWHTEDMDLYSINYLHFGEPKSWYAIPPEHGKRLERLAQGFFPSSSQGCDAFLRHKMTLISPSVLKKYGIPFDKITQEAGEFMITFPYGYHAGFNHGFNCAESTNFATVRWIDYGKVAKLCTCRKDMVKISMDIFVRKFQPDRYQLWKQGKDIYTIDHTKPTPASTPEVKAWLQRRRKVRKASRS
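Test system: N-terminal GST-fused human GASC-1 (KDM4C) fragment, residues 2-372; quantity: GASC-1 enzyme at 10 nM final in reaction; dosing: single dose; schedule: 30 min demethylation and 1 h detection at room temperature; signal: LANCE TR-FRET, excitation 340 nm, emissions 618 and 671 nm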
T cruzi growth-1: blocks T. cruzi growth in NIH3T3 culture; T. cruzi beta-gal in NIH3T3, GalScreen luminescence, 90 h; inhibition, % at 8.34 µM; hit rate 5.9% among 77,000; AID 624255;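 active = mean inhibition above about 93%, with at least 55% of replicates each passing it, limit read from the data, passing the limit was not always enough; inconclusive = only one of those two conditions holds; inactive = neither condition holds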
T cruzi growth-2: inhibitors of T. cruzi proliferation; AID 651739; T. cruzi beta-gal in NIH3T3, GalScreen luminescence, 90 h; shares compounds with T cruzi growth-1; hit rate 72% among 5,600; inhibition, % at 8.35 µM;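 active = mean replicate inhibition above about 95% and at least 55% of replicates individually reaching it, limit read from the data; inconclusive = only one of the two criteria is met; inactive = neither criterion is met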
T cruzi growth-3: blocks T. cruzi growth in NIH3T3 host cells; T. cruzi beta-gal in NIH3T3, GalScreen luminescence, 90 h; inhibition, % at 2.09 µM; hit rate 21% among 5,600; shares compounds with T cruzi growth-1;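 active = mean inhibition above about 95%, with at least 55% of replicates also reaching it, limit read from the data; inconclusive = meets just one of the two conditions; inactive = meets neither condition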;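 note: plate controls were neutral control median for no effect and positive control median for full effect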
3T3 cytotox: cytotoxicity in mouse NIH/3T3 fibroblasts; shares compounds with T cruzi growth-1; hit rate 14% among 5,600; AID 651742; cytotoxicity (signal decrease), % at 8.35 µM; NIH/3T3 viability, CellTiter-Glo ATP luminescence, 90 h;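 active = mean signal decrease across replicates above about 35% based on untreated-well scatter, with enough replicates individually passing, limit read from the data; inconclusive = no rule stated though some were filed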;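 note: 0% = median of neutral control wells and 100% = median of positive control wells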
3T3 cytotox 2: NIH/3T3 (mouse) viability loss. shares compounds with T cruzi growth-1. inhibition, % at 24.9 µM. hit rate 56% among 5,600. NIH/3T3 viability, CellTiter-Glo ATP luminescence, 90 h;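 active = mean loss of cell viability signal at or above a set limit, and enough replicates individually reaching it; inconclusive = meets only the mean limit or only the replicate share; inactive = meets neither condition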;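 note: 0% = median of neutral control wells and 100% = median of positive control wells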
The depositor's hits bear a star.

For O=C(Nc1ccccc1)N1CCCCN2[C@@H](CO)[C@@H](c3ccc(C#CC4CC4)cc3)[C@@H]2C1 the results were Pf Dd2 growth -16, KDM4C inh -1 and T cruzi growth-1 51.
C[C@@H]1CN([C@H](C)CO)C(=O)c2cccc(NC(=O)Nc3ccc4c(c3)OCO4)c2O[C@@H]1CN(C)Cc1ccc(C(=O)O)cc1 was read as Pf Dd2 growth 1, KDM4C inh 2 and T cruzi growth-1 -7.
`CC(C)CC#Cc1ccc2c(c1)O[C@@H](CN(C)Cc1ccncc1)[C@@H](C)CN([C@@H](C)CO)S2(=O)=O` gave IDH1 mut inh 2, Pf Dd2 growth -68, KDM4C inh 6, T cruzi growth-1 122*, T cruzi growth-2 109*, T cruzi growth-3 93, 3T3 cytotox 8 and 3T3 cytotox 2 109*.
Screening O=C(NCc1ccc(F)cc1)[C@@H]1[C@@H](CO)[C@@H]2Cn3c(cccc3=O)[C@@H]2N1CCC(F)(F)F returned KDM4C inh 1, T cruzi growth-1 143*, T cruzi growth-2 -1, T cruzi growth-3 -5, 3T3 cytotox 0 and 3T3 cytotox 2 1.
Screening Cc1cccc(-c2ccc([C@@H]3[C@@H](CO)N4CCCCN(C(=O)c5ccncc5)C[C@H]34)cc2)c1 returned Pf Dd2 growth 0, KDM4C inh -1 and T cruzi growth-1 31.
Screening C[C@@H]1CN([C@H](C)CO)C(=O)c2cc(NS(=O)(=O)c3ccc(Cl)cc3)ccc2O[C@@H](C)CCCCO[C@H]1CN(C)C(=O)Nc1ccc(C(F)(F)F)cc1 returned IDH1 mut inh 5, Pf Dd2 growth -68, KDM4C inh 3 and T cruzi growth-1 86.
CCCNC(=O)N(C)C[C@H]1Oc2cc(C#CC(C)C)ccc2S(=O)(=O)N([C@@H](C)CO)C[C@@H]1C was read as Pf Dd2 growth -12, KDM4C inh 1 and T cruzi growth-1 16.
CO[C@H](CN(C)C(=O)Nc1ccc(C(F)(F)F)cc1)[C@@H](C)CN(Cc1ccccc1Cl)[C@@H](C)CO was read as IDH1 mut inh 0, Pf Dd2 growth -50, KDM4C inh -2, T cruzi growth-1 101*, T cruzi growth-2 101*, T cruzi growth-3 77, 3T3 cytotox 47* and 3T3 cytotox 2 104*.
For COc1ccc(C#Cc2cnc3c(c2)C(=O)N([C@H](C)CO)C[C@H](C)[C@H](CN(C)S(C)(=O)=O)O3)cc1OC the results were IDH1 mut inh -2, Pf Dd2 growth -28, KDM4C inh 0 and T cruzi growth-1 31.
Screening O=S(=O)(c1ccccc1F)N1C[C@H]2[C@@H](c3ccccc31)[C@@H](CO)N2Cc1ccc2c(c1)OCO2 returned Pf Dd2 growth -26, KDM4C inh -8, T cruzi growth-1 99*, T cruzi growth-2 103*, T cruzi growth-3 100*, 3T3 cytotox 25 and 3T3 cytotox 2 -15.
Cc1ccc(S(=O)(=O)Nc2ccc3c(c2)C(=O)N([C@H](C)CO)C[C@H](C)[C@@H](CN(C)S(=O)(=O)c2ccc(Cl)cc2)OCCCC[C@H](C)O3)cc1 was read as IDH1 mut inh 5, Pf Dd2 growth -53, KDM4C inh -2 and T cruzi growth-1 89.
Screening COc1ccc(NC(=O)Nc2ccc3c(c2)C(=O)N([C@H](C)CO)C[C@@H](C)[C@@H](CN(C)S(=O)(=O)c2ccc(C)cc2)OCCCC[C@H](C)O3)cc1 returned Pf Dd2 growth -75, KDM4C inh 1 and T cruzi growth-1 -80.
For COc1ccc(NC(=O)Nc2ccc3c(c2)C(=O)N([C@@H](C)CO)C[C@@H](C)[C@H](CN(C)C(=O)Nc2ccc(C(F)(F)F)cc2)OCCCC[C@@H](C)O3)cc1 the results were IDH1 mut inh 0, Pf Dd2 growth 4, KDM4C inh 17, T cruzi growth-1 114*, T cruzi growth-2 109*, T cruzi growth-3 109*, 3T3 cytotox -14 and 3T3 cytotox 2 6.
`CNC[C@@H]1Oc2ccc(NC(=O)C3CC3)cc2CC(=O)N([C@@H](C)CO)C[C@@H]1C` gave IDH1 mut inh 0, Pf Dd2 growth 9, KDM4C inh -1 and T cruzi growth-1 28.
`O=C(c1cccc(F)c1)N1CC[C@H]2[C@H](CO)Nc3ccc(C#Cc4ccccc4)cc3[C@H]21` gave Pf Dd2 growth -53 and KDM4C inh 0.
